Assay results reported in ChEMBL document CHEMBL4038311, “An Ursolic Acid Derived Small Molecule Triggers Cancer Cell Death through Hyperstimulation of Macropinocytosis” (J Med Chem, 2017).
Calls of active or inactive are those of the source. The rule behind the calls is not given here.

Experiments:
HeLa [1] = assay: Induction of macropinocytosis in human HeLa cells assessed as colocalization of lucifer yellow and late endosomal marker Rab7 at 20 uM after 6 to 24 hrs by confocal microscopic analysis; type: functional, cell-based; details: TDE = time-dependent effect
Summary of the method: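 HeLa on poly-L-lysine coverslips given 0.1% DMSO or 20 µM for indicated times, then loaded with Lucifer yellow CH. Fixed in 4% PFA 30 min, permeabilized with 0.1% Triton X-100, blocked with 5% BSA. Anti-EEA1, -LAMP1 or -Rab7 applied overnight at 4 °C, Alexa488 secondary 1 h, DAPI counterstain. Confocal imaging.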

HeLa [2] = assay: Induction of autophagy in human HeLa cells assessed as LC3-2 accumulation at 20 uM preincubated cells with 3-MA followed by compound addition measured after 24 hrs by Western blot analysis; type: functional, cell-based
Summary of the method: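 HeLa pretreated 1 h with or without 3-MA, then 20 µM for 24 h. Lysed in RIPA with protease inhibitors, protein by BCA, SDS-PAGE onto PVDF. Blocked 5% milk, anti-LC3 overnight at 4 °C, secondary 2 h at RT. Infrared imaging, GAPDH loading control.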

[3] = Cytotoxicity against mouse C2C12 cells assessed as cell viability at 20 uM after 24 to 48 hrs by CCK8 assay relative to control; type: cell-based; details: read-out: Activity
Summary of the method: (§1)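 C2C12 or HDF cells, seeded at 5000/well, given 20 µM or 0.1% DMSO for 24 h or 48 h. CCK-8 absorbance read at 450 nm, relative to DMSO control. Six parallel wells, at least three independent repeats.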

HeLa [4] = assay: Anticancer activity against human HeLa cells assessed as cell viability at 20 uM after 48 hrs by CCK8 assay relative to control; type: functional; details: read-out: Activity
Summary of the method: (§2)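 Cells (5000/well, pre-incubated overnight) exposed to 20 µM for 48 h. CCK-8 absorbance read at 450 nm. Viability given as percent of vehicle (DMSO) control, mean ± SD. Six parallel wells per condition, at least three independent repeats.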

HT-1080 [5] = assay: Anticancer activity against human HT1080 cells assessed as cell viability at 20 uM after 48 hrs by CCK8 assay relative to control; type: functional; details: HT-1080, 48 h, read-out: Activity; summary of the method: as §2
HeLa [6] = assay: Anticancer activity against human HeLa cells assessed as reduction in colony formation after 48 hrs by Giemsa staining-based assay; type: functional, cell-based
Summary of the method: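 HeLa cells exposed 48 h to 15, 20 or 25 µM, then reseeded at 500 cells/well in six-well plates. After 15 days, colonies fixed in methanol, stained with Giemsa, photographed and counted.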

HeLa [7] = assay: Induction of apoptosis in human HeLa cells assessed as increase in cleaved caspase-3 levels at 30 to 100 uM after 48 hrs by Western blot analysis; type: functional, cell-based
Summary of the method: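 HeLa given indicated concentrations. RIPA lysates, BCA-quantified, SDS-PAGE and PVDF transfer. Anti-caspase-3 or anti-PARP1 applied overnight at 4 °C after 1 h 5% milk block, secondary 2 h at RT. Infrared imaging, GAPDH as loading control.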

HepG2 [8] = assay: Anticancer activity against human HepG2 cells assessed as cell viability at 20 uM after 48 hrs by CCK8 assay relative to control; type: functional; details: HepG2, 48 h, read-out: Activity; summary of the method: as §2
HT-1080 [9] = assay: Anticancer activity against human HT1080 cells assessed as cell viability after 48 hrs by CCK8 assay; type: functional, cell-based; details: HT-1080, 48 h
Summary of the method: (§3)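 Seeded at 1000 cells/well in DMEM with 10% FBS at 37 °C, 5% CO2, overnight pre-incubation. Serial dilutions from a 100 mM DMSO stock gave final 0–50 µM, with 48 h exposure. CCK-8 read at 450 nm. IC50 fitted against DMSO control, given with s.d., n = 3 independent experiments.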

HeLa [10] = assay: Induction of methuosis in human HeLa cells assessed as increase in number of cells with macropinosomes at 20 uM preincubated cells with macropinocytosis inhibitor EIPA for 30 mins followed by compound addition measured up to 72 hrs; type: functional, cell-based
Summary of the method: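 HeLa pretreated 30 min with or without 50 µM EIPA, then given 20 µM or DMSO for 4, 8, 12, 18, 24, 36, 48, 60 and 72 h. Cells bearing macropinosomes scored manually from field images and expressed as percentage of cells.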

HeLa [11] = assay: Induction of methuosis in human HeLa cells assessed as increase in vacuole formation preincubated cells with vacuolar-type H+-ATPase inhibitor Baf-A1 for 1 hr followed by compound addition measured after 24 hrs by phase contrast microscopic analysis; type: functional, cell-based
Summary of the method: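 HeLa cells (DMEM, 10% FBS, penicillin/streptomycin, 37 °C, 5% CO2) were given 100 nM bafilomycin A1 for 1 h before compound addition. Vacuole formation was then scored by phase-contrast imaging of live cells.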

MCF7 = assay: Anticancer activity against human MCF7 cells assessed as vacuole formation at 20 uM after 24 hrs by phase contrast microscopic analysis; type: functional, cell-based
HeLa [12] = assay: Induction of methuosis in human HeLa cells assessed as decrease in cell viability at 20 uM preincubated with macropinocytosis inhibitor EIPA for 30 mins followed by compound addition measured after 24 to 72 hrs by CCK8 assay; type: functional, cell-based
Summary of the method: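 HeLa pretreated 30 min with or without 50 µM EIPA, then given 20 µM or DMSO. CCK-8 viability read at the indicated times.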

[13] = Cytotoxicity against HDF assessed as cell viability at 20 uM after 24 to 48 hrs by CCK8 assay relative to control; type: cell-based; details: human, HDF cells; read-out: Activity; summary of the method: as §1
HepG2 [14] = assay: Anticancer activity against human HepG2 cells assessed as vacuole formation at 20 uM after 24 hrs by phase contrast microscopic analysis; type: functional, cell-based
HeLa [15] = assay: Induction of methuosis in human HeLa cells assessed as decrease in cell viability preincubated cells with dynamin inhibitor dynasore for 1 hr followed by compound addition measured after 48 hrs by CCK8 assay; type: functional, cell-based
HeLa [16] = assay: Anticancer activity against human HeLa cells assessed as vacuole formation preincubated cells with 3-MA followed by compound addition measured after 24 hrs by phase contrast microscopic analysis; type: functional, cell-based
Summary of the method: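 HeLa cells pretreated 1 h with or without 3-MA before compound or DMSO. Phase-contrast images obtained after 24 h.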

HepG2 [17] = assay: Anticancer activity against human HepG2 cells assessed as cell viability after 48 hrs by CCK8 assay; type: functional, cell-based; details: HepG2, 48 h; summary of the method: as §3
HeLa [18] = assay: Anticancer activity against human HeLa cells assessed as decrease in cell viability at 20 uM preincubated cells with 3-MA followed by compound addition measured after 24 to 48 hrs by CCK8 assay; type: functional, cell-based
Summary of the method: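 HeLa cells pretreated 1 h with or without 3-MA, then exposed to 20 µM or 0.1% DMSO for 24 h or 48 h. Viability by CCK-8 absorbance at 450 nm.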

[19] = Cytotoxicity against HDF assessed as vacuole formation at 20 uM after 24 hrs by phase contrast microscopic analysis relative to control; type: cell-based; details: human
Summary of the method: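 C2C12 or HDF cells given 20 µM or 0.1% DMSO for 24 h, then imaged live by phase-contrast microscopy.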

HeLa [20] = assay: Induction of macropinocytosis-like cytosolic vacuolization in human HeLa cells at 20 uM measured within 4 hrs by time lapse phase contrast microscopic analysis; type: functional, cell-based
Summary of the method: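 HeLa plated at 50,000 per glass-bottom dish, pre-incubated overnight, then given 20 µM in a live-cell chamber (37 °C, 5% CO2). Phase-contrast frames captured every 90 sec.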

C[C@H]1[C@H](C)CC[C@]2(C(=O)O)CC[C@]3(C)C(=CC[C@@H]4[C@@]5(C)Cc6cnn(-c7ccc(C#N)cc7)c6C(C)(C)[C@@H]5CC[C@]43C)[C@H]12
Activity (HeLa [1]): Tde
Activity (HeLa [2]): inactive
viability at 20 µM [3]: 13%
viability at 20 µM (HeLa [4]): 18.6%
viability at 20 µM (HT-1080 [5]): 26.8%
Activity (HeLa [6]): Dose-dependent effect
Activity (HeLa [7]): Active
viability at 20 µM (HepG2 [8]): 27.9%
IC50 (HT-1080 [9]): 17.2 µM
Activity (HeLa [10]): inactive
Activity (HeLa [11]): inactive
Activity (MCF7): Active
Activity (HeLa [12]): inactive
viability at 20 µM [13]: 28%
Activity (HepG2 [14]): Active
Activity (HeLa [15]): inactive
Activity (HeLa [16]): Active
IC50 (HepG2 [17]): 16.6 µM
Activity (HeLa [18]): Active
Activity [19]: Toxic
Activity (HeLa [20]): Active
